Assay results published in ChEMBL document CHEMBL1126856, “Azulenic retinoids: novel nonbenzenoid aromatic retinoids with anticancer activity” (1993).
Where “and” joins values, the source holds several entries; their conditions need not be identical. Equal entries are not always repeated.

How the values were obtained:
Assay type in all cases: functional, Mus musculus
C3H 10T1/2 [1] = assay: Toxicity against C3H10T1/2 cell line of murine embryo fibroblasts at 10e-10 M
Outline: (§1)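 C3H10T1/2 cells plated at clonal density and exposed to retinoid in acetone (0.5%) for 7 days. Plating efficiency was normalized to the MCA-treated (1 day) control plating efficiency.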

C3H 10T1/2 [2] = assay: The compound was tested for inhibition of neoplastic transformation, at a concentration of 10e-10 M; set-up: scale not given: the % may be the effect or the level left
Outline: (§2)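 C3H10T1/2 cells given 3-MCA (3 μg/mL) for 24 h, then 7 days later continuous retinoid in acetone (final 0.5%), renewed at each weekly medium change, for 4 weeks. Cultures were fixed, stained and scored for type II and III transformed foci; result as foci/dish and % of MCA-treated control. 12 dishes per group.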

C3H 10T1/2 [3] = assay: Tested for inhibition of neoplastic transformation by measuring the transformed foci per dish at 10e-8 M; outline: as §2
C3H 10T1/2 [4] = assay: Inhibition of neoplastic transformation at a concentration of 10e-6 M; outline: as §2
C3H 10T1/2 [5] = assay: Tested for anticancer activity by measuring the number of communicating cells using gap junctional communication assay at 10e-6 M
C3H 10T1/2 [6] = assay: Inhibition of neoplastic transformation was measured by measuring the transformed foci per dish at 10e-6 M; outline: as §2
C3H 10T1/2 [7] = assay: Tested for inhibition of neoplastic transformation by measuring the transformed foci per dish at 10e-10 M; outline: as §2
C3H 10T1/2 [8] = assay: Tested for toxicity against C3H10T1/2 cell line of murine embryo fibroblasts at 10e-6 M; outline: as §1
C3H 10T1/2 [9] = assay: Tested for toxicity against C3H10T1/2 cell line of murine embryo fibroblasts at 10e-8 M; outline: as §1
C3H 10T1/2 [10] = assay: Inhibition of neoplastic transformation at a concentration of 10e-8 M; set-up: scale not given: the % may be the effect or the level left; outline: as §2
C3H 10T1/2 [11] = assay: Tested for anticancer activity by measuring the number of communicating cells using gap junctional communication assay at 10e-6 M (P>0.01)
C3H 10T1/2 [12] = assay: Tested for anticancer activity by measuring the number of communicating cells using gap junctional communication assay at 10e-6 M (P>0.001)
C3H 10T1/2 [13] = assay: Tested for anticancer activity by measuring the number of communicating cells using gap junctional communication assay at 10e-6 M (P>0.05)
C3H 10T1/2 [14] = assay: Tested for anticancer activity by measuring the number of communicating cells using gap junctional communication assay at 10*e-6 M (P>0.001)
C3H 10T1/2 [15] = assay: Tested for inhibition of neoplastic transformation by measuring the transformed foci per dish at 10*e-10 M; outline: as §2
C3H 10T1/2 [16] = assay: Inhibition of Neoplastic transformation at a concentration of 10*e-6 M; set-up: scale not given: the % may be the effect or the level left; outline: as §2
C3H 10T1/2 [17] = assay: Tested for toxicity against C3H10T1/2 cell line of murine embryo fibroblasts at 10 e-6 M; outline: as §1
C3H 10T1/2 [18] = assay: Inhibition of Neoplastic transformation at a concentration of 10*e-8 M; set-up: scale not given: the % may be the effect or the level left; outline: as §2
C3H 10T1/2 [19] = assay: Inhibition of neoplastic transformation was measured by measuring the transformed foci per dish at 10 e-6 M; outline: as §2
C3H 10T1/2 [20] = assay: Tested for inhibition of neoplastic transformation by measuring the transformed foci per dish at 10*e-8 M; outline: as §2
C3H 10T1/2 [21] = assay: Tested for toxicity against C3H10T1/2 cell line of murine embryo fibroblasts at 10*e-8 M; outline: as §1
C3H 10T1/2 [22] = assay: Toxicity against C3H10T1/2 cell line of murine embryo fibroblasts at 10*e-10 M; outline: as §1
C3H 10T1/2 [23] = assay: The compound was tested for inhibition of Neoplastic transformation, at a concentration of 10*e-10 M; set-up: scale not given: the % may be the effect or the level left; outline: as §2
C3H 10T1/2 [24] = assay: The compound was tested for inhibition of Neoplastic transformation, at a concentration of 10e-10 M; set-up: scale not given: the % may be the effect or the level left; outline: as §2

Structure (SMILES)	Control (C3H 10T1/2 [1])	Control (C3H 10T1/2 [2]) [%]	Foci/dish (C3H 10T1/2 [3])	Transformed foci, % of MCA-treated control (C3H 10T1/2 [4]) [%]	Foci/dish (C3H 10T1/2 [6])	Foci/dish (C3H 10T1/2 [7])	Control (C3H 10T1/2 [8])	Control (C3H 10T1/2 [9])	Control (C3H 10T1/2 [10]) [%]	further results
CC(/C=C/C=C/c1cc(C)c2cc(C(C)C)ccc(C)c1-2)=C\C=O	115%	110	1	119	1.25	1.16	125%	129%	95	Communicating cells (C3H 10T1/2 [5]): 5.7
Cc1ccc(C(C)C)cc2c(C)c(/C=C/c3ccc(C(=O)O)cc3)cc1-2	96%	24	0.16	24	0.16	0.16	84%	129%	24	Communicating cells (C3H 10T1/2 [11]): 7.2
Cc1cc(/C=C/c2ccc(CO)cc2)c2c(C)ccc(C(C)C)cc1-2	129%	95	1.16	104	1.09	1	84%	138%	110	Communicating cells (C3H 10T1/2 [5]): 4.9
Cc1cc(/C=C/c2ccc(C(=O)O)cc2)c2c(C)ccc(C(C)C)cc1-2	119%	146	0.42	0	0	1.54	67%	94%	40	Communicating cells (C3H 10T1/2 [12]): 18.3
Cc1cc(/C=C/c2ccc(C=O)cc2)c2c(C)ccc(C(C)C)cc1-2	142%	143	1.75	87	0.91	1.5	58%	174%	166	Communicating cells (C3H 10T1/2 [11]): 8.7
Cc1cc(/C=C/C=C/C(=C\C(=O)O)C(F)(F)F)c2c(C)ccc(C(C)C)cc1-2	98%	88	0.58	88	0.58	0.58	178%	156%	88	Communicating cells (C3H 10T1/2 [13]): 5.6
Cc1cc(/C=C/C=C/c2ccc(C(=O)O)cc2)c2c(C)ccc(C(C)C)cc1-2	89%	50	0.33	75	0.5	0.33	98%	94%	50	Communicating cells (C3H 10T1/2 [5]): 2.9
CC(/C=C/C=C/c1ccc2cccccc1-2)=C(/F)C(=O)O	113%	88	0.08	12	0.08	0.58	78%	120%	12	Communicating cells (C3H 10T1/2 [11]): 8.8
CC(/C=C/C=C/c1cc(C)c2cc(C(C)C)ccc(C)c1-2)=C\C(=O)O	–	–	–	–	–	–	–	–	–	Communicating cells (C3H 10T1/2 [14]): 9.1; Foci/dish (C3H 10T1/2 [15]): 1.08; Control (C3H 10T1/2 [16]): 76%; Control (C3H 10T1/2 [17]): 89.1%; Control (C3H 10T1/2 [18]): 120%; Foci/dish (C3H 10T1/2 [19]): 0.8; Foci/dish (C3H 10T1/2 [20]): 1.27; Control (C3H 10T1/2 [21]): 120%; Control (C3H 10T1/2 [22]): 116%; Control (C3H 10T1/2 [23]): 103%
C/C(=C\c1ccc(C(=O)O)cc1)c1ccc2c(c1)C(C)(C)CCC2(C)C	95% and 96%	0	0	0	0	0	80% and 85%	83% and 91%	0	Communicating cells (C3H 10T1/2 [14]): 18.5; Control (C3H 10T1/2 [24]): 0%; Communicating cells (C3H 10T1/2 [12]): 21.2
CC(/C=C/C=C/c1cc(C)c2cc(C(C)C)ccc(C)c1-2)=C\CO	125%	142	1.5	112	1.18	1.5	89%	120%	142	Communicating cells (C3H 10T1/2 [13]): 8.8
CC(/C=C/c1cc(C)c2cc(C(C)C)ccc(C)c1-2)=C\C=C\C(C)=C\C(=O)O	94%	61	0.4	75	0.5	0.4	178%	151%	61	Communicating cells (C3H 10T1/2 [5]): 1.55
O=C(O)c1ccc(/C=C/c2ccc3cccccc2-3)cc1	129%	50	0.33	12	0.08	0.33	67%	147%	50	Communicating cells (C3H 10T1/2 [12]): 7.4
Cc1ccc2c(/C=C/c3ccc(C(=O)O)cc3)ccc(C(C)C)cc1-2	75%	24	0.16	0	0	0.16	66%	75%	24	Communicating cells (C3H 10T1/2 [12]): 9.5
